For test [1], the system named is Botrytis cinerea. Briefly: Effect on mycelial growth of Botryotinia fuckeliana relative to control. It counts as functional, organism-based. In a few lines:
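Mycelial growth on PDA containing 1 mM L-arginine in the molten agar. A 7 mm B. cinerea disk was placed at the centre of a 90 mm dish and incubated at 25 °C. Colony diameter was read at 2, 3 and 4 days. Inhibition (%) = (control diameter − treated diameter)/(control diameter − 7 mm) × 100. Triplicate plates; the experiment was run twice.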

The test system of test [2] is Solanum lycopersicum. Description: Induction of resistance to Botrytis cinerea-induced Solanum lycopersicum (tomato) fruit Solanum lycopersicum cv. No. 4 Zhongshu gray mold disease assessed as increase in NOS activity at 1 mM preharvest treatment measured after 3 days relative to control. It is filed as functional, organism-based. In a few lines: (§1)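 Plants received 1 mM L-arginine (5 mL) injected near the root, with a water control. Frozen fruit mesocarp was extracted in HEPES-KOH pH 7.6 buffer. For NO, extract was pretreated with catalase and SOD, oxyhemoglobin was added, and A550 was read at 37 °C against a buffer blank; results are given as μmol/g FW. NOS was measured by the hemoglobin assay on cytosolic/microsomal fractions. Three replicates.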

The subject of test [3] is Solanum lycopersicum. Description: Induction of resistance to Botrytis cinerea-induced Solanum lycopersicum (tomato) fruit Solanum lycopersicum cv. No. 4 Zhongshu gray mold disease assessed as increase in NO content at 1 mM preharvest treatment measured after 3 days relative to control. It is filed as functional, organism-based. In a few lines: as §1
Test [4] relates to Solanum lycopersicum. Briefly: Induction of resistance to Botrytis cinerea-induced Solanum lycopersicum (tomato) fruit Solanum lycopersicum cv. No. 4 Zhongshu gray mold disease assessed as induction of total phenolics content at 1 mM preharvest treatment measured after 3 days relative to control. It is filed as functional. In a few lines:
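Plants received 1 mM L-arginine (5 mL) injected near the root, with a water control. A685 was calibrated against […] and expressed as catechin equivalents (mg/100 g FW). Mean of three replicates.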

Test [5] deals with Solanum lycopersicum. Description: Induction of resistance to Botrytis cinerea-induced Solanum lycopersicum (tomato) fruit Solanum lycopersicum cv. No. 4 Zhongshu gray mold disease assessed as induction of defensive enzyme beta-1,3-glucanase activity at 1 mM preharvest treatment measured after 9 days relative to control. It counts as functional. In a few lines:
(§2)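 Plants received 1 mM L-arginine (5 mL) injected near the root, with a water control. Fruit mesocarp was extracted in phosphate pH 6.8 (PAL, PPO) or acetate pH 5 (CHI, GLU) buffer. Readouts: PAL, L-phenylalanine in borate pH 8.8, 30 °C 1 h, A290. PPO, 0.1 M catechol, ΔA420 over 3 min. CHI, colloidal chitin at 40 °C then snailase, A585. GLU, 0.4% laminarin at 37 °C 1 h, DNS, A500. Three replicates.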

Test [6] deals with Solanum lycopersicum. Description: Induction of resistance to Botrytis cinerea-induced Solanum lycopersicum (tomato) fruit Solanum lycopersicum cv. No. 4 Zhongshu gray mold disease assessed as induction of defensive enzyme beta-1,3-glucanase activity at 1 mM preharvest treatment measured after 6 days relative to control. It counts as functional. In short, it runs like this:
as §2

For test [7], the system named is Solanum lycopersicum. Briefly: Induction of resistance to Botrytis cinerea-induced Solanum lycopersicum (tomato) fruit Solanum lycopersicum cv. No. 4 Zhongshu gray mold disease assessed as induction of defensive enzyme beta-1,3-glucanase activity at 1 mM preharvest treatment measured after 3 days relative to control. It counts as functional. In a few lines:
as §2

In test [8] the test system is Solanum lycopersicum. Briefly: Induction of resistance to Botrytis cinerea-induced Solanum lycopersicum (tomato) fruit Solanum lycopersicum cv. No. 4 Zhongshu gray mold disease assessed as induction of defensive enzyme chitinase activity at 1 mM preharvest treatment measured after 3 days relative to control. It is filed as functional. In a few lines: as §2
In test [9] the test system is Solanum lycopersicum. Description: Induction of resistance to Botrytis cinerea-induced Solanum lycopersicum (tomato) fruit Solanum lycopersicum cv. No. 4 Zhongshu gray mold disease assessed as induction of defensive enzyme polyphenoloxidase activity at 1 mM preharvest treatment measured after 3 days relative to control. It is filed as functional, organism-based. In short, it runs like this:
as §2

Test [10] has as its system Solanum lycopersicum. Description: Induction of resistance to Botrytis cinerea-induced Solanum lycopersicum (tomato) fruit Solanum lycopersicum cv. No. 4 Zhongshu gray mold disease assessed as induction of defensive enzyme phenylalanine ammonialyase activity at 1 mM preharvest treatment measured after 9 days relative to control. It is filed as functional, organism-based. In short, it runs like this: as §2

The subject of test [11] is Botrytis cinerea. Briefly: Induction of resistance to Botryotinia fuckeliana-induced tomato fruit Solanum lycopersicum cv. No. 4 Zhongshu gray mold disease assessed as inhibition of lession area at 1 mM injected near root area measured after 12 days relative to control. It counts as functional. Particulars: 288 h. In a few lines: (§3)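 Plants received 5 mL of L-arginine (0.5, 1 or 5 mM) by injection at a cut near the root area, with distilled water as control; 30 plants per treatment. Green mature fruit were picked 0–12 days after treatment. Fruit were ethanol-sterilised and wounded at three equator sites, each receiving 10 μL of 2 × 10^5 conidia/mL. Fruit were kept at 25 °C, 90–95% RH. Incidence and lesion area (3.14 × (d/2)²) were scored at 4 days; three replicates.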

Test [12] relates to Botrytis cinerea. Description: Induction of resistance to Botryotinia fuckeliana-induced tomato fruit Solanum lycopersicum cv. No. 4 Zhongshu gray mold disease assessed as inhibition of lession area at 1 mM injected near root area measured after 9 days relative to control. It counts as functional. Particulars: 216 h. In a few lines:
as §3

The subject of test [13] is Botrytis cinerea. Description: Induction of resistance to Botryotinia fuckeliana-induced tomato fruit Solanum lycopersicum cv. No. 4 Zhongshu gray mold disease assessed as inhibition of lession area at 1 mM injected near root area measured after 6 days relative to control. It is filed as functional. To be noted: 144 h. In short, it runs like this: as §3
Test [14] concerns Botrytis cinerea. Description: Induction of resistance to Botryotinia fuckeliana-induced tomato fruit Solanum lycopersicum cv. No. 4 Zhongshu gray mold disease assessed as inhibition of lession area at 1 mM injected near root area measured after 3 days relative to control. It is filed as functional. To be noted: 72 h. In short, it runs like this: as §3
Test [15] deals with Botrytis cinerea. Briefly: Induction of resistance to Botryotinia fuckeliana-induced tomato fruit Solanum lycopersicum cv. No. 4 Zhongshu gray mold disease assessed as disease incidence at 5 mM injected near root area measured after 12 days relative to control. It counts as functional, organism-based. In short, it runs like this:
as §3

Test [16] deals with Botrytis cinerea. Description: Induction of resistance to Botryotinia fuckeliana-induced tomato fruit Solanum lycopersicum cv. No. 4 Zhongshu gray mold disease assessed as disease incidence at 1 mM injected near root area measured after 12 days relative to control. It is filed as functional, organism-based. In a few lines:
as §3

Test [17] relates to Botrytis cinerea. Briefly: Induction of resistance to Botryotinia fuckeliana-induced tomato fruit Solanum lycopersicum cv. No. 4 Zhongshu gray mold disease assessed as disease incidence at 0.5 mM injected near root area measured after 12 days relative to control. It is filed as functional, organism-based. In a few lines: as §3
Test [18] relates to Botrytis cinerea. Briefly: Induction of resistance to Botryotinia fuckeliana-induced tomato fruit Solanum lycopersicum cv. No. 4 Zhongshu gray mold disease assessed as disease incidence at 5 mM injected near root area measured after 6 days relative to control. It is filed as functional. In short, it runs like this:
as §3

The subject of test [19] is Botrytis cinerea. Description: Induction of resistance to Botryotinia fuckeliana-induced tomato fruit Solanum lycopersicum cv. No. 4 Zhongshu gray mold disease assessed as disease incidence at 1 mM injected near root area measured after 6 days relative to control. It is filed as functional. In a few lines: as §3
Test [20] has as its system Botrytis cinerea. Description: Induction of resistance to Botryotinia fuckeliana-induced tomato fruit Solanum lycopersicum cv. No. 4 Zhongshu gray mold disease assessed as disease incidence at 0.5 mM injected near root area measured after 6 days relative to control. It is filed as functional. In short, it runs like this: as §3
Test [21] deals with Botrytis cinerea. Description: Induction of resistance to Botryotinia fuckeliana-induced tomato fruit Solanum lycopersicum cv. No. 4 Zhongshu gray mold disease assessed as disease incidence at 5 mM injected near root area measured after 3 days relative to control. It counts as functional. In a few lines:
as §3

Test [22] concerns Botrytis cinerea. Description: Induction of resistance to Botryotinia fuckeliana-induced tomato fruit Solanum lycopersicum cv. No. 4 Zhongshu gray mold disease assessed as disease incidence at 1 mM injected near root area measured after 3 days relative to control. It is filed as functional. In a few lines: as §3
Test [23] concerns Botrytis cinerea. Briefly: Induction of resistance to Botryotinia fuckeliana-induced tomato fruit Solanum lycopersicum cv. No. 4 Zhongshu gray mold disease assessed as disease incidence at 0.5 mM injected near root area measured after 3 days relative to control. It is filed as functional. In a few lines:
as §3

The structures appear in SMILES notation. Active and inactive are the calls of the source. No cut-off for these calls is given here.

Consider `N=C(N)NCCC[C@H](N)C(=O)O` [ARGININE], for which the outcome with Botrytis cinerea [1] was inactive. The result in the test on Solanum lycopersicum [2], in the test on Solanum lycopersicum [3], with Solanum lycopersicum [9], in the test on Solanum lycopersicum [10], with Botrytis cinerea [15] and in the test on Botrytis cinerea [16] was Active. The result in the test with Botrytis cinerea [17] was Active. The “fold change (FC)” value was 1.17 in the test on Solanum lycopersicum [4]; 3.1 in the test with Solanum lycopersicum [5]; 1.4 in the test on Solanum lycopersicum [6]; 1.6 in the test on Solanum lycopersicum [7]; 1.9 in the test on Solanum lycopersicum [8]. In addition, the inhibition in vivo at 1000 µM worked out at 85% in the test with Botrytis cinerea [11], 90% with Botrytis cinerea [12], 90% in the test on Botrytis cinerea [13] and 86% with Botrytis cinerea [14]. Moreover, the Activity is recorded as 38% in the test with Botrytis cinerea [18]; 18% in the test on Botrytis cinerea [19]; 31% in the test on Botrytis cinerea [20]; 37% with Botrytis cinerea [21]; 16% in the test with Botrytis cinerea [22]; 29% in the test on Botrytis cinerea [23].

These data come from ChEMBL document CHEMBL3046760, “Preharvest L-arginine treatment induced postharvest disease resistance to Botrysis cinerea in tomato fruits” (2011).
